Results taken from ChEMBL document CHEMBL4033715, “Optimization and biological evaluation of 2-aminobenzothiazole derivatives as Aurora B kinase inhibitors” (Bioorg Med Chem, 2017).
Active and inactive are the calls of the source. No cut-off for these calls is given here.

Tests used:
Aurora kinase B [1] = target: T1, Aurora kinase B (Homo sapiens, UniProt Q96GD4); experiment: Inhibition of recombinant full length human N-terminal GST-tagged Aurora B expressed in baculovirus infected Sf9 cells at 1 uM using myelin basic protein as substrate after 60 mins by ADP-Glo luminescence assay relative to control
T1 sequence (Q96GD4 whole entry): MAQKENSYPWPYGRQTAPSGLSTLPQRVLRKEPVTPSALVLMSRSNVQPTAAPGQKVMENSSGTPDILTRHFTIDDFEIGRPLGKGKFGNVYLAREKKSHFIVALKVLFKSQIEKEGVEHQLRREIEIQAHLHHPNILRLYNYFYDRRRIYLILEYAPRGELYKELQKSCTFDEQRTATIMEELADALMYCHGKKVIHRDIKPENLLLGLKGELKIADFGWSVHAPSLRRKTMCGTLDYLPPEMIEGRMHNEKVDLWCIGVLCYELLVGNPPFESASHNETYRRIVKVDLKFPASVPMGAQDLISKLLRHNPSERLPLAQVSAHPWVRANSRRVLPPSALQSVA
How it was run: (§1)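 Purified active Aurora A or Aurora B with myelin basic protein substrate and 10 µM ATP; compounds dissolved in DMSO and tested at a single concentration (10 µM screen, or 1 µM). Reaction 60 min at room temperature, then ADP-Glo reagent 30 min and detection reagent 30 min; luminescence read. Inhibition expressed relative to 10 µM staurosporine.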

Aurora kinase B [2] = target: T1, Aurora kinase B; experiment: Inhibition of recombinant full length human N-terminal GST-tagged Aurora B expressed in baculovirus infected Sf9 cells using myelin basic protein as substrate after 60 mins by ADP-Glo luminescence assay
How it was run: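 ADP-Glo assay with purified active Aurora B, myelin basic protein substrate, 10 µM ATP, 60 min kinase reaction at room temperature followed by luminescence detection. IC50 determined for compounds exceeding 50% inhibition relative to staurosporine, calculated by curve fitting.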

[3] = target: T2, Aurora kinase A (Homo sapiens) (UniProt O14965); experiment: Inhibition of recombinant full length human N-terminal GST-tagged Aurora A expressed in baculovirus infected Sf9 cells at 1 uM using myelin basic protein as substrate after 60 mins by ADP-Glo luminescence assay relative to control; how it was run: as §1
T2 sequence (whole entry): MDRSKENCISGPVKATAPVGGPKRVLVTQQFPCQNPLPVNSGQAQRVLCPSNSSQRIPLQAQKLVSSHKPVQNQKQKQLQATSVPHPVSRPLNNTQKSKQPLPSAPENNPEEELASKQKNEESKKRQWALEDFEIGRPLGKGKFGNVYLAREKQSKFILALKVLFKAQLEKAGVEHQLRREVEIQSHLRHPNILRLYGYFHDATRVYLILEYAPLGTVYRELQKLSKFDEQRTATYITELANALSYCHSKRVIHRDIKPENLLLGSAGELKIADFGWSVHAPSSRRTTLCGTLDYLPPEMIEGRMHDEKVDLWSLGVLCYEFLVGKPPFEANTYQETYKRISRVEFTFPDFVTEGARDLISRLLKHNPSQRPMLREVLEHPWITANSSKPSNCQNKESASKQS

Aurora kinase B [4] = target: T1, Aurora kinase B; experiment: Inhibition of recombinant full length human N-terminal GST-tagged Aurora B expressed in baculovirus infected Sf9 cells at 10 uM using myelin basic protein as substrate after 60 mins by ADP-Glo luminescence assay relative to control; how it was run: as §1
[5] = target: T2, Aurora kinase A (Homo sapiens); experiment: Inhibition of recombinant full length human N-terminal GST-tagged Aurora A expressed in baculovirus infected Sf9 cells at 10 uM using myelin basic protein as substrate after 60 mins by ADP-Glo luminescence assay relative to control; how it was run: as §1
HeLa [6] = experiment: Cell cycle arrest in human HeLa cells assessed as increase in accumulation at G2/M phase at 50 uM after 24 hrs by propidium iodide staining based flow cytometry relative to control; format: functional
How it was run: (§2)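 HeLa cells seeded the day before and exposed to inhibitor (10 or 50 µM) or DMSO for 24 h, harvested non-enzymatically, fixed in cold 70% EtOH at 4 °C for 2 h, stained with PI/Triton X-100 solution containing RNase A (25 °C, 20 min, dark). Cell cycle distribution was measured by flow cytometry, and the G2/M percentage was compared with DMSO.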

Aurora kinase B [7] = target: T1, Aurora kinase B; experiment: Inhibition of Aurora B in human HeLa cells assessed as reduction in histone H3 phosphorylation at Ser10 residue after 1 hr by Western blot analysis; format: cell-based
How it was run: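 HeLa cells synchronized in mitosis by a 16 h Monastrol block, then released into Monastrol-free medium containing inhibitor at graded concentrations; Hesperadin 5 µM and DMSO as references. Cells harvested 1 h after release, lysed in RIPA with protease/phosphatase inhibitors, 20 µg protein resolved on 8~15% SDS-PAGE. Immunoblotted for phospho-H3S10, total histone H3, α-tubulin and Aurora B.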

HeLa [8] = experiment: Cell cycle arrest in human HeLa cells assessed as accumulation at G2/M phase at 50 uM after 24 hrs by propidium iodide staining based flow cytometry (reference value: 12 %); format: functional; how it was run: as §2

Compound | inhibition (Aurora kinase B [1]) [%] | IC50 (Aurora kinase B [2]) [nM] | inhibition [3] | inhibition (Aurora kinase B [4]) | inhibition [5] | also measured
O=C(Nc1ccc(CNc2nc3ccc(OCCN4CCOCC4)cc3s2)cc1)Nc1ccc(Cl)c(Cl)c1 | 77 | 270 | 2% | – | – | –
O=C(Nc1cccc(Cl)c1)Nc1cccc(CNc2nc3ccc(OCCN4CCOCC4)cc3s2)c1 | 33 | 1000 | inactive | – | – | –
COc1ccc(NC(=O)Nc2ccc(CNc3nc4ccc(OCCN5CCOCC5)cc4s3)cc2)cc1 | 79 | 250 | inactive | – | – | –
S=C(Nc1ccc(Cl)cc1)Nc1ccc(CNc2nc3ccc(OCCN4CCOCC4)cc3s2)cc1 | 94 | 110 | 3% | – | – | –
O=C(Nc1ccc(Cl)cc1)Nc1ccc(CNc2nc3ccc(OCCN4CCCCC4)cc3s2)cc1 | 5 | 2300 | inactive | – | – | –
O=S(=O)(Nc1ccc(CNc2nc3ccc(OCCN4CCOCC4)cc3s2)cc1)c1ccc(Cl)cc1 | – | – | – | 28% | inactive | –
O=C(Nc1ccc(Cl)cc1)n1ccc(CNc2nc3ccc(OCCN4CCOCC4)cc3s2)n1 | – | – | – | 31% | – | –
O=C(Nc1ccc(Cl)c(Cl)c1)n1ccc(CNc2nc3ccc(OCCN4CCOCC4)cc3s2)n1 | – | – | – | 46% | – | –
O=C(Nc1ccc(F)cc1)Nc1ccc(CNc2nc3ccc(OCCN4CCOCC4)cc3s2)cc1 | 44 | 700 | inactive | – | – | –
COc1ccc(C(=O)Nc2ccc(CNc3nc4ccc(OCCN5CCOCC5)cc4s3)cc2)cc1 | – | 700 | – | 85% | inactive | –
O=C(Nc1ccc(Br)cc1)Nc1ccc(CNc2nc3ccc(OCCN4CCOCC4)cc3s2)cc1 | 83 | 90 | 9% | – | – | fold change (FC) (HeLa [6]): >2; inhibition (Aurora kinase B [7]): Dose-dependent effect
O=C(Nc1ccc(Cl)cc1)Nc1cccc(CNc2nc3ccc(OCCN4CCOCC4)cc3s2)c1 | 31 | 1200 | inactive | – | – | –
COc1ccc(NC(=S)Nc2ccc(CNc3nc4ccc(OCCN5CCOCC5)cc4s3)cc2)cc1 | 72 | 360 | inactive | – | – | –
O=C(Nc1cccc(CNc2nc3ccc(OCCN4CCOCC4)cc3s2)c1)c1ccc([N+](=O)[O-])cc1 | – | – | – | 17% | inactive | –
O=C(Nc1ccc(Cl)cc1)Nc1ccc(CNc2nc3ccc(OCCN4CCOCC4)cc3s2)cc1 | 100 | 120 | inactive | – | – | Activity (HeLa [8]): 17%; inhibition (Aurora kinase B [7]): Dose-dependent effect
CN(C)CCOc1ccc2nc(NCc3ccc(NC(=O)Nc4ccc(Cl)cc4)cc3)sc2c1 | 65 | 320 | inactive | – | – | –
O=S(=O)(Nc1ccc(CNc2nc3ccc(OCCN4CCOCC4)cc3s2)cc1)c1ccc(F)cc1 | – | – | – | 30% | inactive | –
O=C(Nc1ccc(CNc2nc3ccc(OCCN4CCOCC4)cc3s2)cc1)Nc1cccc(Cl)c1 | 67 | 460 | inactive | – | – | –
O=C(Nc1ccc(Br)cc1)n1ccc(CNc2nc3ccc(OCCN4CCOCC4)cc3s2)n1 | – | – | – | 31% | – | –
O=C(Nc1ccc(F)cc1)n1ccc(CNc2nc3ccc(OCCN4CCOCC4)cc3s2)n1 | – | – | – | 5% | – | –

Second part, led by results:

inhibition (Aurora kinase B [1]) [%] | IC50 (Aurora kinase B [2]) [nM] | inhibition [3] | inhibition (Aurora kinase B [4]) | inhibition [5] | Compound | also measured
– | – | – | 25% | inactive | O=C(Nc1ccc(CNc2nc3ccc(OCCN4CCOCC4)cc3s2)cc1)c1ccccc1 | –
– | – | – | inactive | inactive | O=C(Nc1ccccc1CNc1nc2ccc(OCCN3CCOCC3)cc2s1)c1ccccc1 | –
– | 1400 | – | 91% | inactive | O=C(Nc1ccc(CNc2nc3ccc(OCCN4CCOCC4)cc3s2)cc1)c1cccc(Cl)c1 | –
– | 9000 | – | 56% | inactive | O=C(Nc1cccc(CNc2nc3ccc(OCCN4CCOCC4)cc3s2)c1)c1ccc(F)cc1 | –
– | 3000 | – | 59% | inactive | O=C(Nc1ccc(CNc2nc3ccc(OCCN4CCOCC4)cc3s2)cc1)c1ccc(Cl)cc1 | –
– | – | – | 24% | inactive | O=C(Nc1cccc(CNc2nc3ccc(OCCN4CCOCC4)cc3s2)c1)c1ccccc1 | –
– | – | – | 16% | inactive | O=S(=O)(Nc1ccc(CNc2nc3ccc(OCCN4CCOCC4)cc3s2)cc1)c1ccccc1 | –
37 | 3100 | inactive | – | – | O=C(Nc1ccccc1)Nc1cccc(CNc2nc3ccc(OCCN4CCOCC4)cc3s2)c1 | –
91 | 270 | inactive | – | – | O=C(Nc1ccccc1)Nc1ccc(CNc2nc3ccc(OCCN4CCOCC4)cc3s2)cc1 | –
– | – | – | 12% | – | O=C(Nc1ccccc1)n1ccc(CNc2nc3ccc(OCCN4CCOCC4)cc3s2)n1 | –
– | – | – | 30% | inactive | O=C(Nc1cccc(CNc2nc3ccc(OCCN4CCOCC4)cc3s2)c1)c1cccc(Cl)c1 | –
– | 6200 | – | 42% | inactive | O=C(Nc1cccc(CNc2nc3ccc(OCCN4CCOCC4)cc3s2)c1)c1ccc(Cl)cc1 | –
